Experimental findings from paper PMC4797071 (ACS chemical neuroscience, 2015) are described below.

In series [1] the test system is primary cortical neuronal cells. Put plainly: Aβ induced toxicity, MTS assay with primary neuronal cultures. Format: cell-based, mice. Particulars: for protection from Aβ toxicity at 10 µM peptide: 10 µM Aβ(1–42), MTS, Aβ alone ~35% cell viability. An outline of the steps: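 Cortical neurons from E15.5 mouse embryos, matured in neurobasal medium. Aβ(1–42) at 1 mg/mL in PBS, diluted to 10 µM with or without test peptide or mutant TTR at varying doses. Added at 6 DIV alongside vehicle and controls. At 8 DIV, MTS reagent for 2–3 h, absorbance 490 nm. Significance versus vehicle and versus Aβ set at p < 0.05.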

A short description of series [2]: Peptide self-assembly by photoinduced cross-linking. To be noted: peptide 36 µM, not cross-linked, boiled, denaturing gel, silver staining. Format: physicochemical. The method, boiled down:
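Peptides at 36 µM in PBSA, 1 h at 37 °C, then photo-cross-linked (PICUP) and heated 95 °C for 5 min. Non-cross-linked samples boiled for comparison. Separated on 10–20% Tris-Tricine gel; silver stained.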

Series [3] is described as follows: Peptide self-association by light scattering. Format: physicochemical. Particulars: peptide alone 80 µM, 37 °C, after 1 h of incubation; data not shown.
Series [4] has as its target T1, Aβ(1–40) (Homo sapiens, UniProt P05067). Put plainly: Thioflavin T. Format: biochemical. To be noted: 28 µM Aβ, 2.8 µM peptide or protein, 37 °C, 1, 5, 24, 48 h. An outline of the steps: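 Aβ(1–40) urea/glycine stock diluted into PBSA; 28 µM alone or with 2.8 µM peptide or mutant TTR, incubated at 37 °C. At 1, 5, 24 and 48 h, aliquots diluted 14-fold into 10 µM ThT in PBSA. Excitation 440 nm, emission 460–500 nm; intensity at 480 nm used. Three serial spectra averaged, ThT-in-PBSA background subtracted; some samples from two independent experiments.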

Series [5] addresses T1, Aβ(1–40). The series is described as follows: Aβ aggregate growth kinetics by dynamic light scattering. To be noted: method not specified. Format: biochemical. The method, boiled down:
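Aβ(1–40) relyophilized from 50% ACN and stored as a urea/glycine stock; thawed, sonicated 2 min and diluted into PBSA. 140 µM Aβ alone or with 14 µM peptide, 0.45 µm filtered into a cuvette held at 37 °C. 488 nm laser; intensity at 90° recorded over 10 h and normalized to total mass concentration; z-averaged hydrodynamic diameter from the autocorrelation function by cumulants.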

T1 sequence (P05067 672-711 limits assumed): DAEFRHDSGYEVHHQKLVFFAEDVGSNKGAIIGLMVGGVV

Take “SKV^DPPTIAALLSPYSYSQ (head to tail) [CG2]”: in series [1], the “protection from Aβ toxicity at 10 µM peptide” value is “no protective effect”.

On to SKVVT^DPPRYTIAALLSPYSYSQ [LG3], for which the “bands in the absence of cross-linker” value in series [2] is listed as ~ 5 kDa. Also, the “protection from Aβ toxicity at 10 µM peptide” value in series [1] is “no protective effect”. Moreover, in series [3], the “light scattered above background (self-association)” value is “did not scatter light above background”. Also, the “effect on ThT fluorescence increase up to 48 h” value in series [4] is reported as “at most a minor inhibitory effect”.

Turning to SKV^DPPTIAALLSPYSYSQ [LG2], the “inhibition of Aβ toxicity (summary statement)” value in series [1] (summary, concentration not given) was “nor did they affect Aβ aggregation or inhibit Aβ toxicity”. Also, the “effect on Aβ aggregation (summary statement)” value in series [5] is “nor did they affect Aβ aggregation”.
